Columns and labels:
[1] = Therapeutic index was measured as concentration required to cause 50% death of uninfected MT-4- cells to IC50 concentration required to inhibit syncytia formation by 50% in HIV-1 infected MT-4 cells; format: cell-based, MT4; conditions: human, uninfected MT-4 cells and HIV-1 infected MT-4 cells; read-out: TI
How it was run: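 Ratio of ID50 to IC50. ID50: uninfected MT-4 cells (2 × 10⁵), three replicate cultures, with graded analogue concentrations; viability by trypan blue exclusion 6 days after drug addition; ID50 is the concentration killing 50% of cells. IC50: 50% inhibition of syncytia in HIV-1-infected MT-4 cells (1 h infection, 37 °C), scored microscopically at day 5.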

MT4 [2] = assay: (§1) Concentration required to inhibit syntica formation by 50% in HIV-1 infected MT-4 cells; format: functional, cell-based; conditions: Homo sapiens
How it was run: (§2)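 MT-4 cells (3 × 10⁵) infected with diluted HIV-1 for 1 h at 37 °C, washed three times, then cultured with inhibitor. Syncytia were counted by inverted light microscopy 5 days post-infection. IC50 was the concentration giving 50% inhibition of syncytia formation without cell toxicity.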

MT4 [3] = assay: as §1; format: ADME, cell-based; conditions: Homo sapiens; how it was run: as §2

| SMILES | selectivity ratio [1] | IC50 (MT4 [2]) [nM] | IC50 (MT4 [3]) [nM] |
| --- | --- | --- | --- |
| CCOP(=O)(CC(=O)OCC1OC(n2ccc(N)nc2=O)CS1)OCC (stereo unspecified) | 50 | 10000 | – |
| CC(=O)Nc1ccn(C2CSC(COC(=O)P(=O)(O)O)O2)c(=O)n1 (stereo unspecified) | 500 | 200 | – |
| Nc1ccn(C2CSC(COP(=O)(O)C(=O)O)O2)c(=O)n1 (stereo unspecified) | 10 | 100000 | – |
| Nc1ccn([C@@H]2CS[C@H](CO)O2)c(=O)n1 [LAMIVUDINE] | 1000 | 100 | – |
| CCOP(=O)(OCC)C(=O)OCC1OC(n2ccc(NC(C)=O)nc2=O)CS1 (stereo unspecified) | 350 | 300 | – |
| O=C(CP(=O)(O)O)Nc1ccn(C2CSC(CO)O2)c(=O)n1 (stereo unspecified) | 10 | – | 100000 |
| CCOP(=O)(CC(=O)Nc1ccn(C2CSC(CO)O2)c(=O)n1)OCC (stereo unspecified) | 100 | 5000 | – |
| Nc1ccn(C2CSC(COC(=O)CP(=O)(O)O)O2)c(=O)n1 (stereo unspecified) | 300 | 1000 | – |
